Compound activity (PubChem BioAssay)
An excerpt weighted towards active compounds, which were near 1.6% of everything screened.
HSV replic up: increases HSV replication in cells; HSV replication augmentation in cells, fold increase; maximum fold increase; 220,000 tested, 0.005% active; in the data active = maximum fold increase above about 1.5; tested in PC3 cells
PKD1 kinase inh: PKD1 (human) kinase inhibition | Q15139 | PKD1 kinase fluorescence polarization assay | inhibition, % (test concentration not listed) | 200,000 tested, 0.056% active | AID 797; in the data active = inhibition above about 50%
p47phox inh: blocks human p47phox regulatory protein of NADPH oxidases; 220,000 tested, 0.53% active; p47phox/p22phox peptide binding, fluorescence polarization, 2 h; AID 1274; inhibition, % at 24.7 µM;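 active = inhibition above about 30%, limit read from the data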;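 note: 0% = p47phox with labelled peptide and 100% = labelled peptide alone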
PHOSPHO1 block: PHOSPHO1 (human) inhibition; Q8TCT1; recombinant PHOSPHO1, absorbance phosphatase assay; inhibition, % at 13.3 µM; 290,000 tested, 1.1% active; AID 1565; in the data active = inhibition above about 60%
Target sequence (Q8TCT1 whole entry, looked up): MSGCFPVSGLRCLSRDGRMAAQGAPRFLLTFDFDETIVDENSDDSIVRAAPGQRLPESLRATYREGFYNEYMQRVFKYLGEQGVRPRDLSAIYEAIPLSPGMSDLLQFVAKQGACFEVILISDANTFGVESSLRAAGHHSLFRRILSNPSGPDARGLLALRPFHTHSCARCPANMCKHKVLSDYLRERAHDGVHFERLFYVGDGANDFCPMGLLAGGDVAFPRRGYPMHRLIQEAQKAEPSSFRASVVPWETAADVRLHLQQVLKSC
ABCB1 block: blocks JC-1 efflux by human ABCB1 transporter. P08183. CCRF-Adr cells, flow cytometry. inhibition, % at 6.6 µM. 190,000 tested, 0.067% active; in the data active = inhibition above about 40%;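 note: 0% = vehicle and 100% = reference inhibitor; higher value means more JC-1 retained so stronger ABCB1 efflux block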
ABCG2 inh: human ABCG2 inhibition, ABCB1 as counter-screen; Q9UNQ0; IgMXP3 cells, JC-1 efflux, flow cytometry; inhibition, % at 6.6 µM; 190,000 tested, 0.1% active; AID 1325;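 active = inhibition above 80%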;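 note: 0% = DMSO and 100% = nicardipine control wells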
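Test system: ABCG2 IgMXP3 and barcoded ABCB1 CCRF-Adr cell mix; Schedule: cells with compound and JC-1, 10 min at 25 °C, rotating, no wash; Technique: flow cytometry of retained JC-1 fluorescence; Measure: % inhibition of efflux relative to nicardipine and DMSO; Controls: nicardipine high and DMSO low controls.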
Active calls of the source: *; i = inactive; u = inconclusive; x = no result given; + = active, no number.

SMILES	HSV replic up	PKD1 kinase inh	p47phox inh	PHOSPHO1 block	ABCB1 block	ABCG2 inh
O=C1OC(c2cccs2)=N/C1=C\c1ccc(-c2ccccc2Cl)o1	i	-5	81*	-3	0	-4
COc1ccccc1N(CC(=O)Nc1ccc2c(c1)OCO2)S(=O)(=O)c1ccccc1	i	-1	-1	92*	0	3
CCCN(CC1CC1)S(=O)(=O)c1ccc(-n2cnnn2)c(OC)c1	i	6	-7	15	0	1
COc1ccc(-c2nnc(CSc3nc4ccccc4c(=O)n3CC(C)C)o2)cc1OC	i	-8	37*	1	0	2
CC(=O)C(Sc1ccc2nnc(-c3ccc(C)cc3)n2n1)C(C)=O	i	-12	-5	-2	1	3
COc1ccccc1NC(=O)CSc1ccc2nnc(-c3ccc(C)cc3)n2n1	x	-6	35*	40	2	6
O=S(=O)(NCc1nc2ccccc2[nH]1)c1ccccc1	x	x	x	73*	x	x
Cc1cc(C)n(CCc2nc(-c3ccco3)cs2)n1	i	-9	-20	41	0	8
O=C1/C(=C/c2cccnc2)SC(=S)N1CC1CCCO1 (stereo not drawn)	i	-1	-11	27	0	1
CCOC(=O)N1CCN(C(=O)CCn2c(=S)[nH]c3cc(OCC)c(OCC)cc3c2=O)CC1	x	-26	6	66*	1	7
CN(C)c1ccc(NC(=O)c2sc(SCC(=O)Nc3ccc(Br)cc3)nc2N)cc1	i	-1	0	-32	0	0
COc1ccc(CNc2nc(Cl)c(C#N)s2)cc1	x	x	x	36	x	x
CCC(C)(C)n1nnnc1C(c1ccc(O)cc1)N1CCc2ccccc2C1 (stereo not drawn)	i	1	3	-112	0	0
COc1ccc(S(=O)(=O)N2CCC(n3cnc4ccccc43)CC2)cc1	x	x	x	19	x	x
CN(C)c1ccc(/C=C2/C=C(c3ccc4c(c3)CCCC4)OC2=O)cc1	i	x	45*	-15	x	x
CCCCSc1cnn(-c2ccccc2)c(=O)c1SCCCC	i	0	65*	8	0	3
CCOC(=O)c1c(NC(=O)CSc2nnnn2-c2ccc(OC)cc2)sc(C)c1C	i	-4	-44	87*	7	22
S=c1[nH]nc(-c2cccnc2)o1	i	5	-16	90*	0	-3
O=C(c1cc(COc2ccc(F)cc2F)on1)N1CCCC(c2ccccc2)C1 (stereo not drawn)	i	-6	-7	60*	3	9
Cc1ccc(OCC(=O)NC(=S)Nc2ccc(Br)c(C)n2)cc1	i	-11	-4	84*	0	1
CCn1c(COc2ccc(OC)cc2)nnc1SCc1nc2ccccc2c(=O)[nH]1	i	3	9	-16	0	1
CN1CCCN=C1/C=C/c1cccs1	x	x	x	-4	x	x
CCN(CC)c1ccc(N=CN2CCOCC2)cc1	x	x	x	10	x	x
Cc1cc(C)n2nc(SCC(=O)NC3CCCCC3C)nc2n1 (stereo not drawn)	x	x	x	36	x	x
O=[N+]([O-])c1cccc(C(=S)N2CCN(c3ccccc3F)CC2)c1	i	-10	-6	43	0	1
SMILES	HSV replic up	PKD1 kinase inh	p47phox inh	PHOSPHO1 block	ABCB1 block	ABCG2 inh
O=C(CNCCc1ccc(Cl)cc1Cl)NCc1ccco1	i	-6	-3	63*	-3	-2
C=C(C)CSc1nc2nc(C)c(Br)cc2[nH]1	i	0	-12	83*	1	10
CCCOc1ccc(C(=O)NC(=S)Nc2nc3ccc(C)cc3s2)cc1	i	1	-9	0	0	1
CC(C)CNc1nc(Oc2ccc(=O)[nH]n2)nc(N(C)C)n1	i	-3	+	4	0	3
COc1ccccc1Nc1n[nH]c(=S)s1	i	2	9	52	-1	-1
CCOC(=O)n1c(=O)n(Cc2c(Cl)cccc2Cl)c2ccccc21	i	16	-3	16	1	2
CCCNC(=O)C1CCN(S(=O)(=O)c2cccc3nonc23)CC1	i	-3	-19	-1	1	8
Cc1cc(=O)[nH]c(N=N/C(=N/Nc2ccc(O)cc2)c2ccccc2)n1	i	3	-30	92*	0	1
CCCCCCCCCn1c2c(c(=N)c3c1CCC3)CCC2	i	-1	9	17	0	-2
CC(C)(C)OC(=O)N[C@@H](Cc1ccccc1)c1nnc(S(=O)(=O)Cc2ccccc2)o1	i	-10	2	23	0	-1
CN(Cc1cnn(C)c1)Cc1nc(Cc2ccccc2Cl)no1	i	2	43*	-10	1	3
N/C(=N\OC(=O)Cc1ccccc1)c1ccccc1Cl	i	-1	-3	52	0	2
COc1ccc(/C=C(\C#N)c2n[nH]c(Cn3cncn3)n2)cc1	i	-2	4	51	2	24
CNC(=S)NNC(=O)c1sccc1OCc1ccc(C)cc1	i	-4	20	74*	0	1
CCOC(=O)CSc1n[nH]c(=S)s1	i	x	-1	60*	x	x
COc1ccc(N=C2O/C(=C/c3sc(=S)n(CC4CCCO4)c3O)N=C2C#N)cc1 (stereo not drawn)	i	x	42*	36	x	x
CN(C)c1ccc(NC(=O)Nc2cccc(Cl)c2)cc1	i	-4	-5	93*	-1	-1
c1ccc(Cc2noc(CN3CCC(CN4CCOCC4)CC3)n2)cc1	i	-6	0	61*	0	0
CC(C)c1cc(=O)oc2c3c4c(cc12)CCCN4CCC3	u	1	-10	90*	0	1
O=[N+]([O-])/C=C\c1ccc(N2CCCC2)c(F)c1	x	-4	36*	-5	1	3
COc1ccccc1/C=c1\sc2nc(-c3ccccc3OC)nn2c1=O	x	10	-23	87*	0	0
Cc1cc(C)n2c(SCC(=O)Nc3ccc(F)cc3)nnc2n1	i	x	3	-103	x	x
CCN(CC)c1ccc(NC(=O)CN2CCN(S(=O)(=O)c3cc(Cl)ccc3OC)CC2)cc1	i	0	-2	93*	1	2
CCCCCCCCS(=O)c1sc2nc(C)cc(C)c2c1N (stereo not drawn)	i	-7	-4	94*	1	3
CCN(Cc1ccccc1)C(c1cc2cc(C)cc(C)c2[nH]c1=O)c1nnnn1CCOC (stereo not drawn)	i	4	-5	3	2	3
O=C1CCCCC1c1cccc2ccccc12 (stereo not drawn)	x	-17	-15	12	x	0
COc1ccc(NC(=S)Nc2cc(-c3ccccc3)[nH]n2)cc1Cl	i	-6	-15	69*	-1	-3
Cn1ccnc1Sc1ccc(/C=N/NC(=O)c2ccccc2O)cc1[N+](=O)[O-]	i	2	-21	-5	-1	-10
